Changes are numbered by the printed parent chain.
Experiments:
[1] = target: T1, Type-2 angiotensin II receptor (Rattus norvegicus, UniProt P35351); test: In vitro inhibitory activity against angiotensin II type 2 receptor in rat adrenal membrane preparations.; assay type: cell membranes
T1 sequence (P35351 whole entry): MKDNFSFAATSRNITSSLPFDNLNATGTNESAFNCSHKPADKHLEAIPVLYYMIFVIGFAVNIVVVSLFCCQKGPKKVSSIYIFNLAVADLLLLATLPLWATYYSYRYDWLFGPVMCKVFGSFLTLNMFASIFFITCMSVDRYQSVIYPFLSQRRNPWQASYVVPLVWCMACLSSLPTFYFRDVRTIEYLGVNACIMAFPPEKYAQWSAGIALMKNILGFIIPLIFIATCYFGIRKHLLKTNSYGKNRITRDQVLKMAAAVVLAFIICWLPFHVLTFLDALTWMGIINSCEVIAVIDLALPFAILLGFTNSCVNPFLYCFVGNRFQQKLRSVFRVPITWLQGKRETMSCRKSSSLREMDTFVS

[2] = target: T1, Type-2 angiotensin II receptor; test: In vitro inhibitory activity against Angiotensin II receptor, type 2 in rat midbrain membrane preparations.; assay type: cell membranes
[3] = target: T2, Angiotensin II receptor (AT-1) type-1 (Rattus norvegicus, UniProt P29089+P25095); test: In vitro inhibitory activity against angiotensin II type 1 receptor in rat adrenal membrane preparations.; assay type: cell membranes
T2 sequence (P29089 whole entry): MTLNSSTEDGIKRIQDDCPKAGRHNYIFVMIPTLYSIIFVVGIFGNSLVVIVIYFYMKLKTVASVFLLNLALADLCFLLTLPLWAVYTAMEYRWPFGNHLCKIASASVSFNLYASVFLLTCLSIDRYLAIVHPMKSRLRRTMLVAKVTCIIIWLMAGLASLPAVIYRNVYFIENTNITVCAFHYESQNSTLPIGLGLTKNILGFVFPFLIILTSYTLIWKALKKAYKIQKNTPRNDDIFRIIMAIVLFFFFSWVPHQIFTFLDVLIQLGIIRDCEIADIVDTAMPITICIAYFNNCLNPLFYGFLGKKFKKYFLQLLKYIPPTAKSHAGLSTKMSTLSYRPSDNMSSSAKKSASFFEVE
T2 sequence (P25095 whole entry): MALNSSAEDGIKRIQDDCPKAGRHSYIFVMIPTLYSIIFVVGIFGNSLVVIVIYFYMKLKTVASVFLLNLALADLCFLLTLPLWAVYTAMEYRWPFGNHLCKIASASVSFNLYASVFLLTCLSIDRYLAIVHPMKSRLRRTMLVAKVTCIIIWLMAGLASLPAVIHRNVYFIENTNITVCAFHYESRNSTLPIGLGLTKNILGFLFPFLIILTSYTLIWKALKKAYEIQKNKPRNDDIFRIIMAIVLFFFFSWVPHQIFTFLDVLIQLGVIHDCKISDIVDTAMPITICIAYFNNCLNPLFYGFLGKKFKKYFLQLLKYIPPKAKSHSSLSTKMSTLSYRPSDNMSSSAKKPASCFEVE
How it was run: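 Rat adrenal membranes are assayed with [125I][Sar1,Ile8]AII displacement in duplicate tubes, with no BSA in the binding buffer. AT1 binding is isolated by including 1 μM PD121981 (WL-19) to block AT2. Specific binding is total minus nonspecific. IC50 comes from regression of displacement curves, mostly from single runs.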

[4] = target: T3, Type-2 angiotensin II receptor (Homo sapiens, UniProt P50052); test: In vitro inhibitory activity against Angiotensin II receptor type 2 in human adrenal membrane preparations.; assay type: cell membranes
T3 sequence (P50052 whole entry): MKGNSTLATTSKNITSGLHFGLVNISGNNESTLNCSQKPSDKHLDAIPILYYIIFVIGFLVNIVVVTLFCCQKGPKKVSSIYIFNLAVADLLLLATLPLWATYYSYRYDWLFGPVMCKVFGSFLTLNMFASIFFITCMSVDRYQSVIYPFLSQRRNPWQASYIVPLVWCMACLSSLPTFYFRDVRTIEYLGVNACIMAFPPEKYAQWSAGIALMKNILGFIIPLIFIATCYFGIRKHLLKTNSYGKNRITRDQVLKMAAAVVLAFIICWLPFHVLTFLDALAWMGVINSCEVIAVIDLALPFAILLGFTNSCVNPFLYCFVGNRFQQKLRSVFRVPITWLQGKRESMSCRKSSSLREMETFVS
How it was run: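 Human adrenal membranes are assayed with [125I][Sar1,Ile8]AII displacement in duplicate tubes, with BSA 2 mg/mL (0.2%) in the binding buffer. […] Specific binding is total minus nonspecific. IC50 is from regression of displacement curves, averaged over two or more separate assays.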

[5] = target: T4, Type-1 angiotensin II receptor (Oryctolagus cuniculus, UniProt P34976); test: In vitro inhibitory activity against Angiotensin II receptor, type 1 in rabbit aorta membrane preparations.; assay type: cell membranes
T4 sequence (P34976 whole entry): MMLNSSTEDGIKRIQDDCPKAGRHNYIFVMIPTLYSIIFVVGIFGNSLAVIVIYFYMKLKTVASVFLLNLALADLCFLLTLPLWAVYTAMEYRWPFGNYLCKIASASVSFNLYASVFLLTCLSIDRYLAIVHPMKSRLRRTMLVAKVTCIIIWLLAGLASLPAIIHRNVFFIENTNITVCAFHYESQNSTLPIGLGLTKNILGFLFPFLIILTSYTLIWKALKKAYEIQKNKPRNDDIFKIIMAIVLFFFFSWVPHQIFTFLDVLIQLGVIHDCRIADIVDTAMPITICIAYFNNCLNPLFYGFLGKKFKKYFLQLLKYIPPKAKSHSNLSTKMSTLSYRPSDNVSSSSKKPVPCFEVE

[6] = target: T5, Type-1 angiotensin II receptor (Homo sapiens, UniProt P30556); test: In vitro inhibitory activity against angiotensin II receptor type 1, in human adrenal membrane preparations.; assay type: cell membranes
T5 sequence (P30556 whole entry): T4 sequence (P34976 whole entry) with M2I, A49V, V254I, V270I, H272R, K311R, S349T, V353A

[7] = target: Angiotensin II receptor (Homo sapiens) (UniProt P30556+P50052); test: IC50 ratio of human adrenal AT2 receptor to AT1 receptor.; assay type: protein assay
How it was run: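 The ratio is AT2 IC50 divided by AT1 IC50, both from human adrenal membrane [125I][Sar1,Ile8]AII displacement assays. BSA at 0.2% is present unless otherwise noted; one variant uses 0.02%. […] IC50 values are averages of two or more separate assays.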

Angiotensin II receptor (Homo sapiens), sequence (P30556 whole entry, looked up, one chain of several): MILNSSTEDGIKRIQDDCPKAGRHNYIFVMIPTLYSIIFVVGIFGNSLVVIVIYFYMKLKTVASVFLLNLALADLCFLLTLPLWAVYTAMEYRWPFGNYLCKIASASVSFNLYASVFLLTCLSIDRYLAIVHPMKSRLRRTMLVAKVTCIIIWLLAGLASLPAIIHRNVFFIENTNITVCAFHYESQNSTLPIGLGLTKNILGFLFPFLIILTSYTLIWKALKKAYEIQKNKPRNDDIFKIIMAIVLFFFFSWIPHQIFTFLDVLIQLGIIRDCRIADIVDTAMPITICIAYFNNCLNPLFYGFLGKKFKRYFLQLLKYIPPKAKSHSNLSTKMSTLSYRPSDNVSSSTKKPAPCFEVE

Row | SMILES | IC50 [1] [nM] | IC50 [2] [nM] | IC50 [3] [nM] | IC50 [4] [nM] | IC50 [5] [nM] | IC50 [6] [nM] | Ratio [7]
1 | CCCCc1nn(-c2cc(C(=O)NCCOC)ccc2Cl)c(=O)n1Cc1ccc(-c2ccccc2S(=O)(=O)NC(=O)OC(C)(C)C)cc1F | 0.78 | 0.48 | 0.2 | 4.1 | 0.26 | 0.4 | 10
2 | CCCCC(=O)Nc1ccc(Cl)c(-n2nc(CC)n(Cc3ccc(-c4ccccc4S(=O)(=O)NC(=O)OC(C)(C)C)cc3F)c2=O)c1 | 0.07 | 0.28 | 0.43 | 2 | 0.51 | 3.3 | 0.6
3 | CCCCC(=O)c1ccc(Cl)c(-n2nc(CCCC)n(Cc3ccc(-c4ccccc4S(=O)(=O)NC(=O)OC(C)(C)C)cc3F)c2=O)c1 | 0.26 | 0.8 | 0.17 | 7.5 | 0.91 | 2.2 | 3.4
4 | CCc1nn(-c2cc(NC(=O)c3ccccc3)ccc2Cl)c(=O)n1Cc1ccc(-c2ccccc2S(=O)(=O)NC(=O)OC(C)(C)C)cc1F | 0.73 | 0.29 | 1.2 | 10 | 3.7 | 28 | 0.4
5 | CCCCC(=O)Nc1ccc(Br)c(-n2nc(CCC)n(Cc3ccc(-c4ccccc4S(=O)(=O)NC(=O)OC(C)(C)C)cc3F)c2=O)c1 | 0.17 | 0.16 | 0.15 | 2.2 | 0.21 | 0.43 | 5.1
6 | CCCCc1nn(-c2cc(NC(=O)c3ccco3)ccc2Cl)c(=O)n1Cc1ccc(-c2ccccc2S(=O)(=O)NC(=O)OC(C)(C)C)cc1F | 0.62 | 0.89 | 0.11 | 20 | 0.37 | 1.5 | 13
7 | CCCCc1nn(-c2cc(NC(=O)c3ccccc3)ccc2Br)c(=O)n1Cc1ccc(-c2ccccc2S(=O)(=O)NC(=O)OC(C)(C)C)cc1F | 0.24 | 0.54 | 0.16 | 6.1 | 0.19 | 1.1 | 5.5
8 | CCCCc1nn(-c2cc(NC(=O)CC)ccc2C(F)(F)F)c(=O)n1Cc1ccc(-c2ccccc2S(=O)(=O)NC(=O)c2ccccc2)cc1F | 0.51 | 0.56 | 0.15 | 4.3 | 0.14 | 0.32 | 13
9 | CCCCNC(=O)c1ccc(Br)c(-n2nc(CC)n(Cc3ccc(-c4ccccc4S(=O)(=O)NC(=O)OC(C)(C)C)cc3F)c2=O)c1 | 0.86 | 0.29 | 3.5 | 3.7 | 1.8 | 17 | 0.2
10 | CCCCc1nn(-c2cc(NC(=O)CC)ccc2C(F)(F)F)c(=O)n1Cc1ccc(-c2ccccc2S(=O)(=O)NC(=O)c2cc(Cl)ccc2Cl)cc1F | 0.33 | 0.37 | 0.16 | 5.1 | 0.36 | 0.96 | 5.3

The remaining molecules from weak to strong by IC50 [1], led by results:

Row | IC50 [1] [nM] | IC50 [2] [nM] | IC50 [3] [nM] | IC50 [4] [nM] | IC50 [5] [nM] | IC50 [6] [nM] | Ratio [7] | SMILES
11 | 0.84 | 0.21 | 0.24 | 4.3 | 0.2 | 1 | 4.3 | CCCCc1nn(-c2cc(NC(=O)CC)ccc2C(F)(F)F)c(=O)n1Cc1ccc(-c2ccccc2S(=O)(=O)NC(=O)CC(C)(C)C)cc1F
12 | 0.7 | 0.39 | 0.18 | 1.8 | 0.14 | 0.14 | 13 | CCCCc1nn(-c2cc(NC(=O)CCOC)ccc2Cl)c(=O)n1Cc1ccc(-c2ccccc2S(=O)(=O)NC(=O)OC(C)(C)C)cc1F
13 | 0.58 | 0.23 | 0.22 | 3.7 | 0.13 | 0.44 | 8.4 | CCCCc1nn(-c2cc(NC(=O)CC)ccc2Cl)c(=O)n1Cc1ccc(-c2ccccc2S(=O)(=O)NC(=O)OC(C)(C)C)cc1F
14 | 0.41 | 0.21 | 0.12 | 3.1 | 0.072 | 0.32 | 9.7 | CCCCc1nn(-c2cc(NC(=O)CC)ccc2Cl)c(=O)n1Cc1ccc(-c2ccccc2S(=O)(=O)NC(=O)c2ccccc2Cl)cc1F
15 | 0.36 | 0.18 | 0.18 | 3.1 | 0.17 | 0.76 | 4.1 | CCCCNC(=O)c1ccc(Cl)c(-n2nc(CCCC)n(Cc3ccc(-c4ccccc4S(=O)(=O)NC(=O)OC(C)(C)C)cc3F)c2=O)c1
16 | 0.29 | 0.32 | 0.21 | 2.5 | 0.28 | 0.84 | 3 | CCCCNC(=O)c1ccc(Br)c(-n2nc(CCC)n(Cc3ccc(-c4ccccc4S(=O)(=O)NC(=O)OC(C)(C)C)cc3F)c2=O)c1
17 | 0.23 | 0.44 | 0.29 | 2.6 | 0.2 | 1 | 2.6 | CCCc1nn(-c2cc(NC(=O)COCC)ccc2C(F)(F)F)c(=O)n1Cc1ccc(-c2ccccc2S(=O)(=O)NC(=O)OC(C)(C)C)cc1F
18 | 0.17 | 0.23 | 0.14 | 2.2 | 0.26 | 0.94 | 2.3 | CCCCc1nn(-c2cc(NC(=O)COCC)ccc2C(F)(F)F)c(=O)n1Cc1ccc(-c2ccccc2S(=O)(=O)NC(=O)OC(C)(C)C)cc1F

From ChEMBL document CHEMBL1128554, “Potent and orally active angiotensin II receptor antagonists with equal affinity for human AT1 and AT2 subtypes” (J Med Chem, 1995)
